Screening data deposited in PubChem BioAssay by several laboratories.
Glyco luc inh – blocks N-linked glycosylation in D54 reporter cells; D54 ERlucT glycosylation luciferase reporter, 24 h; percent of 100 nM tunicamycin response; reporter increase, % at 12.5 µM; hit rate 0.23% among 360,000; AID 588692;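 active means mean luciferase reporter signal, scaled so untreated is 0 and the glycosylation-blocking control 100, at or above a set limit in every replicate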;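 further: luciferase carries N-glycosylation sites so blocking glycosylation raises the light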
bovine MsrA act – bovine methionine sulfoxide reductase A activation; hit rate 0.3% among 360,000; activation, % at 10.6 µM; purified bovine MsrA, absorbance read-out; in the data active means activation above about 7.5%
UCH37 inh – human UCH37 deubiquitinating enzyme inhibition | Q9Y5K5 | hit rate 0.33% among 330,000 | inhibition, % (no concentration beside the values) | purified proteasome/UCH37, Ub-AMC cleavage fluorescence | AID 588478;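 active means mean inhibition over replicate wells above about 20%, limit read from the data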
Target sequence (Q9Y5K5 whole entry, looked up): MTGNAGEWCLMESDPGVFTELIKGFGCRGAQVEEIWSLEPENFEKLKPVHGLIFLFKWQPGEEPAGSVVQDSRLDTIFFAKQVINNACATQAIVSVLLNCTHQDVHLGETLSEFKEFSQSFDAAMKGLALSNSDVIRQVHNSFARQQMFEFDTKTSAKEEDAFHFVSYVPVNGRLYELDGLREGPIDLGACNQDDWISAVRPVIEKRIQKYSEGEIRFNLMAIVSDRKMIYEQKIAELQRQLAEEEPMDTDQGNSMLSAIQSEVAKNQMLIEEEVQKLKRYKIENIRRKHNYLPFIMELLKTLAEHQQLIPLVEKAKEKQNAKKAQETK
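Assay system: Proteasome-bound UCH37. Buffer or medium: pH 7.4 Tris-HCl (50 mM) with ovalbumin, ATP-MgCl2, DTT. Incubation: 30 min preincubation with enzyme, 25 min cleavage at room temperature. Measured by: fluorescence, ex 355 nm, em 460 nm. Read-out basis: percent inhibition. Control set: wells without proteasome as full block, compound-free enzyme plus substrate as uninhibited.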
Vif imaging – blocks HIV Vif function; AID 602346; inhibition, % at 7.49 µM; HEK293T cells, Vif self-association by quenched fluorescence, imaging, 24 h; hit rate 0.35% among 340,000; in the data active means inhibition above about 50%, passing the limit was not always enough
MsrA inh – inhibitors of bovine MsrA; inhibition, % at 15.5 µM; hit rate 0.75% among 360,000; purified bovine MsrA, absorbance read-out; AID 651718; in the data active means inhibition above about 4.5%
aDG glyco act – alpha-DG glycosylation activation; Pro5-aDG cells, alpha-DG glycosylation AlphaScreen (IIH6); 0% Pro5, 100% B10-LARGE cell signal; activation, % at 10 µM; hit rate 0.22% among 360,000;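 active means activation of at least 8% versus controls, or a plate z-score of at least 8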;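 further: Pro5 are CHO cells carrying HIG-tagged alpha-DG that lacks glycosylation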
Hits are given with their value; i = inactive; nt = no result given; + = active, no number; ! = a repeat was not active. Shown are actives, neighbours in structure and some others; about 1.9% of the full set was active somewhere.

SMILES	Glyco luc inh	bovine MsrA act	UCH37 inh	Vif imaging	MsrA inh	aDG glyco act
Cc1ccc(NS(=O)(=O)c2ccc(NC(=O)c3cccs3)cc2)cc1	i	8.2	i	i	i	i
O=CN1CCCN(Cc2nc(-c3cccc(Cl)c3)no2)CC1	i	i	30.2	i	i	i
Cc1cc(O)c(Sc2ncn[nH]2)cc1NS(=O)(=O)c1ccc(Cl)cc1	i	i	i	i	i	i
COc1ccccc1CNC(=O)CC(C)=NNC(=O)Cc1ccccc1	nt	nt	i	nt	nt	nt
Cn1nc(C(C)(C)C)c([N+](=O)[O-])c1C(=O)Nc1ccccc1	i	i	i	i	i	i
O=C1C2=C(c3ccccc31)[N+](=O)[C@@H]1CCCC[C@@H]1N2[O-]	i	i	26	nt	i	i
COc1cc(C=NNC(N)=O)ccc1OCC(=O)Nc1ccc(C)c(C)c1	nt	nt	i	nt	nt	nt
CCCn1c(=O)c2[nH]c(-c3ccc(OCC(=O)Nc4ccc(C#N)cc4)cc3)nc2n(CCC)c1=O	i	i	i	93.8	i	i
COCCNC(=O)c1c(N)n(N=Cc2ccc(F)cc2)c2nc3ccccc3nc12	nt	nt	i	nt	nt	nt
CN1/C(=C/c2cccc[n+]2CCO)Sc2ccccc21	i	i	i	i	i	i
COc1ccccc1N1CCN(C(=O)CCCCCn2c(=S)[nH]c3cc4c(cc3c2=O)OCO4)CC1	i	i	nt	63.6	i	i
O=C(CSc1nncn1-c1ccccc1)NC1CCCc2ccccc21 (stereo unspecified)	i	i	i	i	i	i
CCOc1cc(-c2cc(-c3ccccc3)nc(N)c2C#N)ccc1O	36.6	i	i	i	i	i
Cc1cccc2c(N)c3c(nc12)N(C)CC3	29.8	i	nt	i	i	i
COc1ccc(CNC(=O)CN2C(=O)NC(c3ccccc3)(c3ccccc3)C2=O)cc1	i	i	i	110.2	i	i
Cc1cc[n+](CC(=O)c2ccc3c(c2)OCCO3)cc1	i	i	24	i	i	i
COc1ccc([C@@H]2[C@@H]3C(=O)N(C(C)(C)C)C(=O)[C@@H]3[C@]3(Cc4ccccc4)C(=O)N(c4cccc(C)c4)C(=O)N23)cc1	56	i	i	i	i	i
Cc1ccccc1Nc1nc(N)nc(CCl)n1	i	i	i	104.1	i	i
CCN=c1scc(-c2ccc3c(c2)NC(=O)CO3)n1N=C1CCCC1	i	i	i	54!	i	i
CCN1C/C(=C\c2cccc([N+](=O)[O-])c2)C(=O)/C(=C/c2cccc([N+](=O)[O-])c2)C1	i	i	i	70.1	i	i
COc1ccc(/C=C(/NC(=O)c2ccccc2)C(=O)NN=Cc2cccs2)cc1OC	nt	nt	i	nt	nt	nt
COc1ccc(C(=O)NCC(=O)NN=C/C=C/c2ccccc2)cc1OC	nt	nt	i	nt	nt	nt
COc1ccc2nc3cc([N+](=O)[O-])ccc3c(NNc3ccc([N+](=O)[O-])cc3)c2c1	i	i	nt	66.7	i	i
O=C(/C=C/c1cccnc1)c1ccc([N+](=O)[O-])cc1	34.6	i	i	i	i	i
Brc1ccc(NN=C(N=Nc2nn[nH]n2)c2ccccc2)cc1	nt	nt	22.0	nt	nt	nt
SMILES	Glyco luc inh	bovine MsrA act	UCH37 inh	Vif imaging	MsrA inh	aDG glyco act
CC(=O)Nc1ccc(NC(=O)COc2ccc(-c3ccc(C#N)cc3)cc2)cc1	i	i	nt	54.8	i	i
CN(C)S(=O)(=O)c1cccc(C(=O)NC2CCSc3ccccc32)c1 (stereo unspecified)	i	i	i	99	i	i
O=C(O)c1cccc(Nc2nc(-c3ccccc3)nc3ccccc23)c1	i	i	i	i	i	i
CC(C)(C)[C@@H]1CCC(=O)N(CC[C@H](N=[N+]=[N-])c2ccccc2)CC1	i	i	27.8	i	i	i
Cc1ccc(NC(=O)c2cc(=O)[nH]c3ccc(S(=O)(=O)N4CCOCC4)cc23)cc1	i	i	i	i	i	i
COc1ccc(CC(=NOC(C)=O)c2ccc(OC)cc2)cc1	nt	nt	i	nt	nt	nt
O=[N+]([O-])c1ccccc1Nc1ccccc1[N+](=O)[O-]	i	i	i	i	i	i
C[C@]12c3[nH]c4cc(-c5ccco5)ccc4c3CCN1C(=O)[C@@H](CC(=O)NCCc1ccccn1)C[C@@H]2C(=O)N1CCCCC1	i	i	i	i	i	i
Oc1ccc(C=NNc2ncc(Br)cn2)c(O)c1	nt	nt	i	nt	nt	nt
COc1cc(C=NN=C2SCC(=O)N2c2ccc(O)cc2)ccc1O	nt	nt	i	nt	nt	nt
COc1ccccc1CNC(=O)CCS(=O)(=O)c1ccc2c(c1)CCN2C(C)=O	i	i	i	i	i	5.3
O=C(/C=C/c1ccccc1Cl)Nc1cccnc1	i	i	i	i	i	i
CC1(C)CC(NC(=O)c2cccc(S(=O)(=O)N(Cc3ccccc3)c3ccccc3)c2)CC(C)(C)N1	i	i	i	i	i	6.8
N#C/C(=C\c1ccc(O)cc1)C(=O)N1CCCC1	i	i	i	i	i	i
O=C(C[n+]1cccc2ccccc21)c1ccc(Br)cc1	i	i	i	93.0	i	i
O=C1OC(Nc2cc(Br)cc3cccnc23)c2ccccc21 (stereo unspecified)	i	i	i	i	i	7.4
CC(=O)Nc1ccc(NC(=O)CCSCCc2ccccn2)cc1	i	i	i	i	i	i
CCOC(=O)C1=C(C)NC(C)=C(C(=O)OC)C1c1cccc([N+](=O)[O-])c1 (stereo unspecified)	i	i	i	135	i	i
Cc1cc(C)c(S(=O)(=O)N2CCN(S(=O)(=O)N3CCOCC3)CC2)c(C)c1	i	i	i	67.6	i	i
CC(=O)NN=Cc1cc(C(C)C)cc(C=NNC(C)=O)c1O	nt	nt	i	nt	nt	nt
O=C(C[n+]1ccc(C=NO)cc1)N(Cc1ccccc1)Cc1ccccc1	nt	nt	i	nt	nt	nt
COc1ccc(C=C2NC(=S)NC2=O)cc1	i	i	i	i	i	i
Cc1cccc(C)c1NC(=S)NN=Cc1ccccc1C(=O)O	nt	nt	i	nt	nt	nt
Cc1nn(-c2ccccc2)c(N2CCCC2)c1/C=N/NC(=O)c1cc(-c2ccccc2)nc2ccccc12	i	i	nt	i	4.6	i
O=C(NN=C/C=C\c1ccccc1[N+](=O)[O-])c1cccs1	nt	nt	i	nt	nt	nt
SMILES	Glyco luc inh	bovine MsrA act	UCH37 inh	Vif imaging	MsrA inh	aDG glyco act
CCSc1n[nH]c(=S)s1	i	8.5	i	i	i	i
CC1CCCN(c2nc3nonc3nc2N2CCCC(C)C2)C1 (stereo unspecified)	i	i	i	i	4.6	i
Cc1cccc(N2CCN(C(=O)c3ccc4c(c3)NC(=O)C(CSCc3cccc(F)c3)N4)CC2C)c1 (stereo unspecified)	i	i	nt	60.8	i	i
S=C(NCCc1ccccc1)N1CCc2ccccc2C1	i	i	22	i	i	i
CCOc1cc([N+](=O)[O-])cc(/C=C2/NC(=O)N(Cc3ccccc3F)C2=O)c1O	i	i	i	i	4.6	i
CCOc1ccc(N2C(=O)CC(N3CCc4ccccc43)C2=O)cc1 (stereo unspecified)	i	i	i	81	i	i
Nc1ccc(Br)c2c1C(=O)c1ccccc1C2=O	nt	nt	i	nt	nt	nt
O=C(NN=Cc1ccccn1)c1cc(-c2ccncc2)nc2ccccc12	nt	nt	i	nt	nt	nt
CC[n+]1c(/C=C2\Sc3ccccc3N2C)ccc2cccc(C)c21	i	i	24	nt	i	i
O=C(Oc1cc2oc(=O)cc(-c3ccccc3)c2cc1Cl)C1CCCCC1	i	i	i	i	18	i
COc1ccccc1C=NNC(=O)c1ccccc1Cl	nt	nt	i	nt	nt	nt
Cc1ccc2c(c1)c1ccc3c(c1n2C)C(=O)C=CC3=O	30.6	i	i	i	i	i
